From PubChem
Dynein transport = inhibitors of GR-EGFP nuclear translocation, primary screen, dynein cargo transport inhibitor project, imaging, high-content, 3617.4 mouse cells. actives 0.47% (n = 220,000). test concentration mostly 20 µM; stimulated with dexamethasone, 1 µM; hits give low values. z-score, hits read low. AID 1381, 2008;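 active = plate z-score of nuclear minus cytoplasmic receptor signal below a set negative limit, without overly bright fluorescence or cell loss, cut at about -3.5 in these data, passing the limit was not always enough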;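 note: z-score of nuclear minus cytoplasmic ring GR-EGFP intensity difference per well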
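Schedule: 48 h induction, then 1 h compound, then 30 min agonist, 37 °C. Buffer or medium: tetracycline-free induction medium containing charcoal-stripped FBS. Reagent: 1.0 µM final dexamethasone stimulus. Evaluation: nuclear versus cytoplasmic GR-EGFP signal, averaged per well. Signal: high-content fluorescence imaging after fixation.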
CHOP inhibitor = inhibitors of CHOP promoter induction, primary screen, cell-based, unfolded protein response, luciferase reporter. inhibition, % at 10 µM. CHO-K1 CHOP-promoter luciferase, tunicamycin-induced, 15-18 h. actives 3.8% (n = 220,000);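 active = compounds that reduced the stress-induced luciferase reporter signal by more than about 70% of percent inhibition, limit read from the data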;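 note: 0% = tunicamycin plus vehicle and 100% = wells without tunicamycin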
B2AR ag = beta2AR agonists driving receptor internalization, primary screen, cell-based, FAP fluorogen, flow cytometry; actives 0.43% (n = 340,000); AID 504454, 2011; response, % (no concentration beside the values); Am2.2-beta2AR cells;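 active = response above a set limit, near 3 SD of response in nonfluorescent compounds, cut at about 42% in these data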
UPR CHOP act = activators of apoptotic CHOP UPR arm, primary screen, cell-based, CHO-CHOP luciferase reporter, luminescence, uHTS; UPR activation; percent of tunicamycin response over DMSO baseline; activation, % at 10 µM; actives 0.34% (n = 330,000); AID 449763, 2010;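 active = at 10 µM dose, activation of 40% or more, normalized to positive control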;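 note: 100% = tunicamycin at 10 µg/mL and 0% = DMSO alone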
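Test system: CHO CHOP reporter cells. Input: 500 CHO-CHOP cells per well. Medium: F12 with 10% FBS. Technique: luciferase luminescence. Measure: percent activation relative to tunicamycin control. Dosing: 10 µM compound, 0.5% DMSO. Timing: 16-18 h cell attachment, then 6 h compound exposure, 37 °C.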
pCIP destab = p/CIP-EGFP fusion destabilizers, primary screen, fluorescence, F442A cells; Q05BA5; 16 h; decrease of EGFP signal, % at 10 µM; actives 0.01% (n = 290,000);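 active = EGFP signal decrease of at least 30% at 10 µM or well 3 SD below plate mean, unless failing retest; inactive = the rest, including hits failing retest or dose response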
XBP1 UPR activ = activators of adaptive XBP1 UPR arm, primary screen, cell-based, CHO-XBP1 luciferase reporter, luminescence, uHTS | actives 0.33% (n = 330,000) | IRE1-XBP1 UPR activation; percent of tunicamycin response, DMSO as zero | activation, % at 20 µM;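 active = versus positive control, 20 µM dose yields 30% or more activation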;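 note: 100% = tunicamycin at 10 µg/mL and 0% = DMSO only wells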
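assay system = CHO-XBP1 luciferase reporter cells | amount = 1000 cells/well | buffer or medium = F12 plus 10% FBS | compound dosing = single point, 20 µM final compound, 1% DMSO | incubation = 16-18 h cell attachment at 37 °C, then 6 h compound exposure | detection = Steady-Glo luminescence read | controls = tunicamycin 10 µg/mL and vehicle-only wells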
Beta2AR ag CP1 = beta2AR agonists via receptor internalization, confirmation, cell-based, FAP fluorogen, flow cytometry, single point, cherry pick 1; shares compounds with B2AR ag; Am2.2-beta2AR cells, FAP surface receptor; hits give low values; percent response (surface receptor), % at 10 µM; actives 25% (n = 1,100); AID 540358, 2011;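 active = surface receptor percent response at or below 58%, roughly 3 SD from nonfluorescent compounds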
FAP fluor counter = fluorescence artifact in beta-2AR agonist FAP counterscreen; shares compounds with B2AR ag; Am2.2 cells, FAP fluorogen flow cytometry; hits give low values; calls only at 10 µM; 1,100 tested, under 10 active;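 active = percent response below a set limit in fluorescence channel 1 and below 50% in channel 8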
* marks the source's active call; other numbers are inactive results. This is one part of a sample in which hits are shown more often than they occur.

Results for CSc1nc(C)cc(C)c1S(=O)(=O)c1ccccc1C ?
Dynein transport: 1.6; CHOP inhibitor: 50; B2AR ag: -5; UPR CHOP act: 1; pCIP destab: -12; XBP1 UPR activ: 1

How did CCc1ccc(CN2CCC(Oc3ccc(C(=O)N4CCCCC4)cc3)CC2)cc1 do in these assays?
B2AR ag: 67*; UPR CHOP act: 0; pCIP destab: -11; XBP1 UPR activ: -5; Beta2AR ag CP1: 40*; FAP fluor counter: inactive

What do the screens show for `C[C@H](CO)N1C[C@H](C)[C@@H](CN(C)C(=O)Nc2ccc3c(c2)OCO3)Oc2c(NC(=O)Nc3ccc(C(F)(F)F)cc3)cccc2C1=O`?
B2AR ag: 20; UPR CHOP act: 11; XBP1 UPR activ: 9

What do the screens show for `CCc1ccccc1N(C)S(=O)(=O)c1ccc2[nH]cc(C(=O)O)c(=O)c2c1`?
Dynein transport: 0.16; CHOP inhibitor: 11; B2AR ag: 76*; UPR CHOP act: -1; pCIP destab: 0; XBP1 UPR activ: -3; Beta2AR ag CP1: 84; FAP fluor counter: inactive

What do the screens show for `CSc1ccc(S(=O)(=O)N2CCC(C(=O)NCC3CCCO3)CC2)cc1` (stereo unspecified)?
B2AR ag: 155*; UPR CHOP act: 1; pCIP destab: 1; XBP1 UPR activ: 5; Beta2AR ag CP1: 108; FAP fluor counter: inactive

How did CN(C)c1ccc(C(=O)OCC(=O)Nc2ccc(S(N)(=O)=O)cc2)cc1 do in these assays?
Dynein transport: -0.26; CHOP inhibitor: 7; B2AR ag: 47*; UPR CHOP act: 5; pCIP destab: -1; XBP1 UPR activ: 4; Beta2AR ag CP1: 83; FAP fluor counter: inactive

Results for Oc1ccccc1Nc1nc(NCC2CCCO2)c2ccccc2n1 (stereo unspecified) ?
Dynein transport: -0.97; CHOP inhibitor: 13; B2AR ag: 47*; UPR CHOP act: 1; pCIP destab: -2; XBP1 UPR activ: 3; Beta2AR ag CP1: 8.6*; FAP fluor counter: active

How did NC(=O)c1ccsc1NC(=O)CN1CCN(S(=O)(=O)c2ccccc2C(F)(F)F)CC1 do in these assays?
B2AR ag: 22

What do the screens show for `COc1cccc(CNC(=O)COc2cc3c(c4oc(=O)cc(C)c24)CCC(C)(C)O3)c1`?
B2AR ag: 1; UPR CHOP act: 2; pCIP destab: -6; XBP1 UPR activ: 1

How did Nc1nc(SCC(=O)Nc2cc(Cl)c(Cl)cc2Cl)n[nH]1 do in these assays?
B2AR ag: 4; UPR CHOP act: -2; XBP1 UPR activ: -2

Results for OC(CNCc1cccc(Br)c1)c1ccccc1 (stereo unspecified) ?
Dynein transport: -0.45; CHOP inhibitor: 32; B2AR ag: -2; UPR CHOP act: 1; pCIP destab: -13; XBP1 UPR activ: -2; Beta2AR ag CP1: 120; FAP fluor counter: inactive

How did COc1ccc(C(CCNCc2ccc(N(C)C)cc2)c2ccccc2)cc1 (stereo unspecified) do in these assays?
B2AR ag: 12; UPR CHOP act: 0; pCIP destab: -19; XBP1 UPR activ: -9; Beta2AR ag CP1: 104; FAP fluor counter: inactive
